The values below come from the array DNA melting data of Ke et al. (doi:10.1101/2024.01.08.574731).

The nature of data set [1]: melting temperature; fluorescence melt of hairpins on a sequencing array, two-state fit, raised by 9.35 °C to match UV melts. The settings on record: sodium 0.088 M. An outline of the steps:
(§1)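 In 50 mM Na-HEPES pH 8.0 containing 25 mM NaCl, hairpins from the library on a sequenced MiSeq flow cell were imaged for Cy3 fluorescence at 2.5 °C steps up to 60 °C, with Cy3 and quencher oligos annealed. After normalisation to pre-quench Cy3 and to control constructs, two-state fits with bootstrapping gave melting temperature and folding enthalpy. Four replicates were combined by inverse-variance weighting, and fitted temperatures were shifted up by 9.35 °C to match UV melts.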

The nature of data set [2]: folding enthalpy; higher = less favourable; fluorescence melt of hairpins on a sequencing array, two-state fit. The settings on record: sodium 0.088 M. An outline of the steps:
as §1

On to GATCTCGGAAACGAGATC (((((((....))))))), for which the Tm in data set [1] is 64.3 °C. Moreover, the folding enthalpy in data set [2] is -45.5 kcal/mol.
Taken in the same sequence, the figures for GATCTCGGAGAGATC ((((((...)))))) were 67.4 °C and -33.3 kcal/mol.
On to GATCTCGGGAGAGATC ((((((....)))))), for which, in data set [1], the Tm stood at 63.2 °C. The folding enthalpy in data set [2] is -41.6 kcal/mol.
Consider GATCTCGGTCGAGATC ((((((....)))))), for which the Tm in data set [1] turned out to be 56.2 °C. For the same sequence, the folding enthalpy in data set [2] was -41.5 kcal/mol.
On the same counts, the results for GATCTCGGTGAGATC ((((((...)))))) are 55.9 °C and -12.9 kcal/mol.
On the same counts, the results for GATCTCGTAAGAGATC ((((((....)))))) are 68.4 °C and -35.3 kcal/mol.
Turning to GATCTCGTATGAGATC ((((((....)))))), the Tm in data set [1] amounted to 59.2 °C. Besides, the folding enthalpy in data set [2] was -46.5 kcal/mol.
As for GATCTCGTGAGAGATC ((((((....)))))), the Tm in data set [1] was 66.9 °C. In addition, the folding enthalpy in data set [2] is -31 kcal/mol.
On the same counts, the results for GATCTCGTTAGAGATC ((((((....)))))) are 65.1 °C and -39.9 kcal/mol.
On the same counts, the results for GATCTCGTTTGAGATC ((((((....)))))) are 55.6 °C and -32.9 kcal/mol.
Taken in the same sequence, the figures for GATCTCTAAGGAGATC ((((((....)))))) were 53.8 °C and -34.9 kcal/mol.
For the sequence GATCTCTAATGAGATC ((((((....)))))), in data set [1], the Tm was 49.9 °C. Besides, in data set [2], the folding enthalpy was -46.5 kcal/mol.
Taken in the same sequence, the figures for GATCTCTATCGAGATC ((((((....)))))) were 51.1 °C and -39.4 kcal/mol.
Take GATCTCTCATGAGATC ((((((....)))))): the Tm in data set [1] was 52.3 °C. The folding enthalpy in data set [2] was -44.1 kcal/mol.
For the sequence GATCTCTCCCGAGATC ((((((....)))))), the Tm in data set [1] was determined as 52.1 °C. Also, the folding enthalpy in data set [2] is -41.2 kcal/mol.
GATCTCTCGGAGATC ((((((...)))))): in data set [1], the Tm was 55.6 °C. In addition, in data set [2], the folding enthalpy is -37.1 kcal/mol.
For the sequence GATCTCTCTGAGATC ((((((...)))))), the Tm in data set [1] was 55.4 °C. Also, in data set [2], the folding enthalpy is -37.5 kcal/mol.
Taken in the same sequence, the figures for GATCTCTGACGAGATC ((((((....)))))) were 50 °C and -30.5 kcal/mol.
Take GATCTCTGAGAGATC ((((((...)))))): the Tm in data set [1] was 52.1 °C. In addition, the folding enthalpy in data set [2] is -32.5 kcal/mol.
Taken in the same sequence, the figures for GATCTCTGAGGAGATC ((((((....)))))) were 55.8 °C and -43.4 kcal/mol.
Taken in the same sequence, the figures for GATCTCTGATGAGATC ((((((....)))))) were 51.3 °C and -33.3 kcal/mol.
On the same counts, the results for GATCTCTGTGAGATC ((((((...)))))) are 54.9 °C and -42.6 kcal/mol.
GATCTCTGTTGAGATC ((((((....)))))): in data set [1], the Tm amounted to 54.3 °C. The folding enthalpy in data set [2] is -41 kcal/mol.
Turning to GATCTCTTAGGAGATC ((((((....)))))), in data set [1], the Tm stood at 54.2 °C. In addition, the folding enthalpy in data set [2] is -38.1 kcal/mol.
Taken in the same sequence, the figures for GATCTCTTCGGAGATC ((((((....)))))) were 54.5 °C and -42.6 kcal/mol.
GATCTCTTGAGAGATC ((((((....)))))): in data set [1], the Tm turned out to be 53.8 °C. The folding enthalpy in data set [2] is -32.4 kcal/mol.
Taken in the same sequence, the figures for GATCTCTTGCGAGATC ((((((....)))))) were 51.9 °C and -42.4 kcal/mol.
Taken in the same sequence, the figures for GATCTGAAACAGATC ((((((...)))))) were 46.3 °C and -31.6 kcal/mol.
Taken in the same sequence, the figures for GATCTGAAAGCAGATC ((((((....)))))) were 42.1 °C and -26.4 kcal/mol.
As for GATCTGAACGCAGATC ((((((....)))))), the Tm in data set [1] is 46.3 °C. Moreover, the folding enthalpy in data set [2] was -26.1 kcal/mol.
In the case of GATCTGAAGTCAGATC ((((((....)))))), in data set [1], the Tm was 47.7 °C. The folding enthalpy in data set [2] is -39.1 kcal/mol.
On the same counts, the results for GATCTGAATCCAGATC ((((((....)))))) are 46 °C and -37.8 kcal/mol.
Turning to GATCTGACAGCAGATC ((((((....)))))), the Tm in data set [1] worked out at 44.7 °C. Moreover, the folding enthalpy in data set [2] was -28.6 kcal/mol.
On the same counts, the results for GATCTGACCCAGATC ((((((...)))))) are 47.7 °C and -37.4 kcal/mol.
In the case of GATCTGACCTCAGATC ((((((....)))))), the Tm in data set [1] was 49.3 °C. For the same sequence, the folding enthalpy in data set [2] was -38.9 kcal/mol.
On the same counts, the results for GATCTGACGCAGATC ((((((...)))))) are 47.3 °C and -29.5 kcal/mol.
On to GATCTGACGTCAGATC ((((((....)))))), for which, in data set [1], the Tm was found to be 55.5 °C. Further, the folding enthalpy in data set [2] is -42.6 kcal/mol.
On the same counts, the results for GATCTGACTCCAGATC ((((((....)))))) are 46.6 °C and -33.9 kcal/mol.
On the same counts, the results for GATCTGACTTCAGATC ((((((....)))))) are 49.2 °C and -34.2 kcal/mol.
For GATCTGAGACCAGATC ((((((....)))))), in data set [1], the Tm was 44.5 °C. Moreover, the folding enthalpy in data set [2] was -32.9 kcal/mol.
On the same counts, the results for GATCTGAGCACAGATC ((((((....)))))) are 49.5 °C and -29 kcal/mol.
In the case of GATCTGAGCGCAGATC ((((((....)))))), the Tm in data set [1] stood at 48.5 °C. In addition, the folding enthalpy in data set [2] is -24.7 kcal/mol.
Taken in the same sequence, the figures for GATCTGAGGACAGATC ((((((....)))))) were 46.3 °C and -26.1 kcal/mol.
With GATCTGAGTCCAGATC ((((((....)))))), in data set [1], the Tm turned out to be 46.7 °C. Moreover, the folding enthalpy in data set [2] was -30 kcal/mol.
Taken in the same sequence, the figures for GATCTGATACAGATC ((((((...)))))) were 48.7 °C and -39.4 kcal/mol.
Regarding GATCTGATCACAGATC ((((((....)))))), the Tm in data set [1] is 50.4 °C. Further, the folding enthalpy in data set [2] is -36.8 kcal/mol.
On to GATCTGCACACAGATC ((((((....)))))), for which the Tm in data set [1] is 51.6 °C. Moreover, the folding enthalpy in data set [2] is -43.9 kcal/mol.
Taken in the same sequence, the figures for GATCTGCATCAGATC ((((((...)))))) were 47.8 °C and -30.6 kcal/mol.
With GATCTGCATCCAGATC ((((((....)))))), the Tm in data set [1] came out at 46.7 °C. In addition, the folding enthalpy in data set [2] was -42 kcal/mol.
With GATCTGCCCCAGATC ((((((...)))))), in data set [1], the Tm worked out at 49.2 °C. Also, the folding enthalpy in data set [2] was -33.6 kcal/mol.
On to GATCTGCCGAAAGGCATC (((..(((....)))))), for which the Tm in data set [1] was determined as 24.6 °C. Moreover, the folding enthalpy in data set [2] is -6.41 kcal/mol.
Taken in the same sequence, the figures for GATCTGCCGACAGATC ((((((....)))))) were 50.1 °C and -29.7 kcal/mol.
Taken in the same sequence, the figures for GATCTGCCTTCAGATC ((((((....)))))) were 49 °C and -30.7 kcal/mol.
On to GATCTGCGAAAGCAATC (((.(((....)))))), for which, in data set [1], the Tm turned out to be 27.8 °C. Further, the folding enthalpy in data set [2] was -12.2 kcal/mol.
For GATCTGCGGCAGATC ((((((...)))))), the Tm in data set [1] is 50.2 °C. Also, in data set [2], the folding enthalpy is -46.3 kcal/mol.
Taken in the same sequence, the figures for GATCTGCGGTCAGATC ((((((....)))))) were 49.7 °C and -32.9 kcal/mol.
For the sequence GATCTGCGTCAGATC ((((((...)))))), the Tm in data set [1] turned out to be 49.6 °C. Moreover, the folding enthalpy in data set [2] is -29.4 kcal/mol.
As for GATCTGCTCGCAGATC ((((((....)))))), in data set [1], the Tm was determined as 62.6 °C. For the same sequence, the folding enthalpy in data set [2] is -47.5 kcal/mol.
On the same counts, the results for GATCTGCTGCAGATC ((((((...)))))) are 50.4 °C and -41.4 kcal/mol.
Taken in the same sequence, the figures for GATCTGCTTACAGATC ((((((....)))))) were 51.8 °C and -42.8 kcal/mol.
With GATCTGCTTCAGATC ((((((...)))))), the Tm in data set [1] turned out to be 48.7 °C. Also, the folding enthalpy in data set [2] was -36.6 kcal/mol.
In the case of GATCTGCTTCCAGATC ((((((....)))))), the Tm in data set [1] worked out at 48.5 °C. Besides, in data set [2], the folding enthalpy was -33.4 kcal/mol.
With GATCTGGAGCAGATC ((((((...)))))), the Tm in data set [1] is 45.4 °C. For the same sequence, the folding enthalpy in data set [2] was -28.1 kcal/mol.
Taken in the same sequence, the figures for GATCTGGATGCAGATC ((((((....)))))) were 50.8 °C and -35.5 kcal/mol.
Taken in the same sequence, the figures for GATCTGGCAGCAGATC ((((((....)))))) were 51.3 °C and -41.8 kcal/mol.
For GATCTGGCTCAGATC ((((((...)))))), the Tm in data set [1] was determined as 49.1 °C. In data set [2], the folding enthalpy is -35.5 kcal/mol.
On the same counts, the results for GATCTGGGAAACTAGATC (((((.(....).))))) are 42.4 °C and -32.2 kcal/mol.
Taken in the same sequence, the figures for GATCTGGGAACAGATC ((((((....)))))) were 54.5 °C and -39.8 kcal/mol.
Taken in the same sequence, the figures for GATCTGGGCCAGATC ((((((...)))))) were 53.2 °C and -51.8 kcal/mol.
Consider GATCTGGGTACAGATC ((((((....)))))), for which, in data set [1], the Tm was determined as 57.7 °C. Further, in data set [2], the folding enthalpy was -38.7 kcal/mol.
Taken in the same sequence, the figures for GATCTGGTAGCAGATC ((((((....)))))) were 52.2 °C and -36.6 kcal/mol.
Consider GATCTGGTCACAGATC ((((((....)))))), for which the Tm in data set [1] is 62.1 °C. In addition, the folding enthalpy in data set [2] was -40.3 kcal/mol.
As for GATCTGGTGCCAGATC ((((((....)))))), the Tm in data set [1] is 52.2 °C. The folding enthalpy in data set [2] was -46.6 kcal/mol.
On to GATCTGTAAGCAGATC ((((((....)))))), for which the Tm in data set [1] was 51.4 °C. Moreover, the folding enthalpy in data set [2] is -49.9 kcal/mol.
On to GATCTGTACACAGATC ((((((....)))))), for which the Tm in data set [1] is 54.6 °C. Besides, the folding enthalpy in data set [2] is -37.4 kcal/mol.
Taken in the same sequence, the figures for GATCTGTAGTCAGATC ((((((....)))))) were 49.1 °C and -35.5 kcal/mol.
